Experimental findings from the array DNA melting data of Ke et al. (doi:10.1101/2024.01.08.574731) are described below.

A short description of series [1]: melting temperature; fluorescence melt of hairpins on a sequencing array, two-state fit, raised by 9.35 °C to match UV melts. As to conditions: sodium 0.088 M. In short, it runs like this: (§1)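 Folding enthalpy and melting temperature come from bootstrapped two-state fits to Cy3 fluorescence of library hairpins carrying annealed Cy3 and quencher oligos on a sequenced MiSeq flow cell. Imaging was done in 50 mM Na-HEPES pH 8.0, 25 mM NaCl, stepping by 2.5 °C up to 60 °C, and signals were normalised to pre-quench Cy3 and to control constructs. Results of four replicates were combined by inverse variance, and fitted temperatures were raised by 9.35 °C to match UV melts.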

Series [2] is described as follows: folding enthalpy; higher = less favourable; fluorescence melt of hairpins on a sequencing array, two-state fit. As to conditions: sodium 0.088 M. In short, it runs like this:
as §1

As for GCTAAGCGAAAGCGTCGC ((.(.((....)).).)), the Tm in series [1] is 45.8 °C. The folding enthalpy in series [2] is -14 kcal/mol.

Regarding GCGGTTTCCCGC ((((....)))), in series [1], the Tm was found to be 56.2 °C. Further, the folding enthalpy in series [2] is -25 kcal/mol.

GCTTACGCGAAAGCGAGC (((..(((....)))))): the Tm in series [1] is 43 °C. Further, the folding enthalpy in series [2] is -12.7 kcal/mol.

As for GTTCCCGGAAACGGAAAC (((.(((....))).))), the Tm in series [1] worked out at 41.1 °C. Also, the folding enthalpy in series [2] is -24.4 kcal/mol.

With GCTAATGGAAACATTAGC (((((((....))))))), the Tm in series [1] is 56 °C. Besides, the folding enthalpy in series [2] is -45.4 kcal/mol.

As for GATCAAATAGTTGATC ((((((....)))))), the Tm in series [1] is 37.9 °C. Besides, the folding enthalpy in series [2] was -29.5 kcal/mol.

On to GACCCAGGAAACCGGGTC (((((.(....).))))), for which, in series [1], the Tm was found to be 52.9 °C. Further, the folding enthalpy in series [2] was -32.8 kcal/mol.

Regarding GAGGTGGGAAACCGCTTC ((.(.((....)).).)), the Tm in series [1] amounted to 50 °C. For the same sequence, in series [2], the folding enthalpy was -19.1 kcal/mol.

GCGCAAGGAAACTTGTGC ((.((((....)))).)): in series [1], the Tm is 54.9 °C. Further, the folding enthalpy in series [2] is -48.9 kcal/mol.

In the case of GGTAAACGAAAGTTAACC (((.(((....))).))), the Tm in series [1] is 43.2 °C. Besides, the folding enthalpy in series [2] was -30.5 kcal/mol.

In the case of GATCGCAAAGGCGATC ((((((....)))))), the Tm in series [1] is 63.9 °C. Besides, the folding enthalpy in series [2] was -41.9 kcal/mol.

Regarding GCGCCGCGAAAGCGCAGC ((..(((....)))..)), the Tm in series [1] amounted to 59.8 °C. Besides, the folding enthalpy in series [2] was -14.1 kcal/mol.

For GTGTGTGGAAACACACAC (((((((....))))))), the Tm in series [1] is 68.8 °C. In series [2], the folding enthalpy was -32.2 kcal/mol.

For the sequence GCCGTGCGAAAGCTCCGC ((.(.((....)).).)), the Tm in series [1] was 40.4 °C. Further, the folding enthalpy in series [2] is -11.2 kcal/mol.

On to GATCCTATGAAGGATC ((((((....)))))), for which, in series [1], the Tm worked out at 51 °C. The folding enthalpy in series [2] is -34 kcal/mol.

Take GCGTGCGGACGC ((((....)))): the Tm in series [1] was determined as 54.7 °C. Further, the folding enthalpy in series [2] was -15.6 kcal/mol.

As for GTAGGAGGAAACTTCTAC ((((.((....)).)))), in series [1], the Tm came out at 37.4 °C. Besides, the folding enthalpy in series [2] was -27 kcal/mol.

For the sequence GCGACCGAAAGGTATCGC ((((((....)))..))), the Tm in series [1] stood at 50.5 °C. In addition, the folding enthalpy in series [2] is -27.7 kcal/mol.

In the case of GATCAGTTTCTGATC ((((((...)))))), in series [1], the Tm came to 50.8 °C. Further, the folding enthalpy in series [2] was -43.7 kcal/mol.

For GATCTCGATTGAGATC ((((((....)))))), the Tm in series [1] came out at 51.7 °C. In series [2], the folding enthalpy is -39.4 kcal/mol.

As for GCGATGGTCGC ((((...)))), the Tm in series [1] was 47.8 °C. Also, in series [2], the folding enthalpy was -7.34 kcal/mol.

As for GCATGGCGAAAGCACTGC (((..((....))..))), the Tm in series [1] came to 46.3 °C. In series [2], the folding enthalpy was -20.6 kcal/mol.

With GGCGATGGAAACATTGCC (((.(((....))).))), the Tm in series [1] came out at 55.2 °C. In series [2], the folding enthalpy was -47.2 kcal/mol.

In the case of GGCCTCGAAAGAGATGCC ((((((....)))..))), the Tm in series [1] amounted to 46.8 °C. Further, in series [2], the folding enthalpy was -24.1 kcal/mol.

As for GATGTCCCGAAAGGGATC (((..(((....)))))), the Tm in series [1] is 33.6 °C. The folding enthalpy in series [2] is -9.1 kcal/mol.

In the case of CGGTCCCGGAAACGGCCG (((..(((....)))))), in series [1], the Tm amounted to 41.3 °C. For the same sequence, the folding enthalpy in series [2] was -21.1 kcal/mol.

Regarding GATCTCACGTGAGATC ((((((....)))))), in series [1], the Tm was 55.1 °C. Moreover, in series [2], the folding enthalpy was -54.2 kcal/mol.

As for GTCTCATCGAAAGATGAC (((..(((....)))))), the Tm in series [1] was 35.4 °C. Also, the folding enthalpy in series [2] was -10.9 kcal/mol.

For GATCTCCTAGGAGATC ((((((....)))))), the Tm in series [1] came out at 57.8 °C. Besides, the folding enthalpy in series [2] was -36 kcal/mol.

Turning to GACAGTGGAAACACCATC ((..(((....)))..)), the Tm in series [1] was 19.9 °C. The folding enthalpy in series [2] was -10.3 kcal/mol.

GTACGGGGAAACTCGTAC (((((.(....).))))): the Tm in series [1] came out at 50.7 °C. Besides, the folding enthalpy in series [2] was -35.4 kcal/mol.

Regarding GCAACGCGAAAGCTGTGC (((..((....))..))), in series [1], the Tm was determined as 48.9 °C. The folding enthalpy in series [2] was -15.2 kcal/mol.

For GATCCGACAACGGATC ((((((....)))))), in series [1], the Tm stood at 57 °C. Also, in series [2], the folding enthalpy was -35 kcal/mol.

With GTGTGCGGAAACGCACGC (.(((((....))))).), in series [1], the Tm came out at 66 °C. For the same sequence, the folding enthalpy in series [2] is -16.4 kcal/mol.

For CGGTCGGAAACGATTCCG ((((((....)))..))), the Tm in series [1] was 43.9 °C. For the same sequence, in series [2], the folding enthalpy was -19.8 kcal/mol.

Consider GCACATCCGAAAGGATGC (((..(((....)))))), for which the Tm in series [1] amounted to 37.4 °C. For the same sequence, in series [2], the folding enthalpy is -8.29 kcal/mol.

As for GATCGGACGTCCGATC ((((((....)))))), the Tm in series [1] came to 62.7 °C. The folding enthalpy in series [2] is -47.5 kcal/mol.
